Data set [1] deals with PC-3. Briefly: Cytotoxicity against human PC3 cells after 72 hrs by MTT assay. The note with it: PC-3, 72 h, read-out: ED50 (the source's name). Format: functional. In short, it runs like this: (§1)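 Cells seeded at 1000/well (NTUB1, PC3) or 5000/well (SV-HUC1), incubated overnight at 37 °C, then exposed to graded concentrations for 72 h. Compounds were made up in DMSO and diluted in medium to 0.1% DMSO. MTT (2 mg/mL in PBS) added for 3 h, formazan dissolved in DMSO, absorbance read at 540 nm. Viability expressed as % of control; IC50 by median-effect analysis.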

The nature of data set [2]: Cytotoxicity against human NTUB1 cells after 72 hrs by MTT assay. The data set is classed as functional. The conditions noted are these: NTUB1, 72 h, read-out: ED50 (the source's name). In a few lines: as §1
In general terms: Tetrazolium assays rely on reduction of a dye to a coloured formazan, in cell work by metabolically active cells.

Data set [3] in a line: Cytotoxicity against human NTUB1 cells at >50 uM after 72 hrs by MTT assay. Format: functional. In a few lines: as §1
Data set [4] relates to PC-3. Description: Cytotoxicity against human PC3 cells at >50 uM after 72 hrs by MTT assay. The data set is classed as functional. In a few lines: as §1
A short description of data set [5]: Cytotoxicity against human NTUB1 cells at >30 uM after 72 hrs by MTT assay. Format: functional. In a few lines: as §1
For data set [6], the system named is NTUB1. Briefly: Induction of ROS production in human NTUB1 cells using H2DCFDA staining after 24 hrs by flow cytometry analysis. Format: functional, cell-based. In a few lines: (§2)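 NTUB1 cells treated 24 h with compounds, 20 µM cisplatin or 1 mM NAC. 10 µM H₂DCFDA added 30 min before harvest. Cells trypsinized, washed with PBS, and DCF green fluorescence read at once by FACScan flow cytometry through a 525-nm band-pass filter. Increase expressed with control set at 0%; three independent experiments.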

For data set [7], the system named is NTUB1. Description: Induction of ROS production in human NTUB1 cells using H2DCFDA staining at 20 uM after 24 hrs by flow cytometry analysis in presence of 1 mM of NAC. The data set is classed as functional, cell-based.
The subject of data set [8] is NTUB1. Description: Induction of morphological changes in human NTUB1 cells assessed as increase of tetraploid DNA level using DAPI staining at 20 uM after 24 hrs by immunofluorescence microscopic analysis. The data set is classed as functional, cell-based. In a few lines:
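3 × 10⁵ NTUB1 cells per 6-cm dish treated 24 h. Fixed in 2% formaldehyde/PBS for 20 min, then cold methanol (−20 °C) for 3 min. Stained with DAPI 1 h at room temperature in the dark and examined by fluorescence microscopy.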

The subject of data set [9] is NTUB1. Description: Induction of up-regulation cyclin B1 expression in human NTUB1 cells at 20 uM after 24 hrs by Western blot analysis. The data set is classed as functional, cell-based. In short, it runs like this:
(§3)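 NTUB1 cells exposed 24 h, trypsinized, and resuspended in PBS. Lysed by boiling twice for 10 min in 2× sample buffer, separated by SDS–PAGE, and semi-dry blotted to nitrocellulose. Membranes blocked in 5% skimmed milk in TBST, probed with primary antibodies overnight at 4 °C, then secondary antibody 1 h at room temperature. ECL chemiluminescence detection; GAPDH as internal control.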
For orientation: A western blot detects proteins with antibodies after separation by electrophoresis.

Data set [10] has as its system NTUB1. Description: Induction of up-regulation p21 expression in human NTUB1 cells at 20 uM after 24 hrs by Western blot analysis. Format: functional, cell-based. In a few lines: as §3
Data set [11] deals with NTUB1. Briefly: Induction of down-regulation cyclin B1 expression in human NTUB1 cells at 10 uM after 24 hrs by Western blot analysis. Format: functional, cell-based. In short, it runs like this:
as §3

Data set [12] has as its system NTUB1. Briefly: Induction of up-regulation p21 expression in human NTUB1 cells at 10 uM after 24 hrs by Western blot analysis. Format: functional, cell-based. In short, it runs like this:
as §3

Data set [13] deals with NTUB1. Briefly: Increase of p53 protein expression in human NTUB1 cells at 10 to 20 uM after 24 hrs by Western blot analysis. The data set is classed as functional, cell-based. In a few lines: as §3
Data set [14] in a line: Decrease of Bax protein expression in human NTUB1 cells at 10 to 20 uM after 24 hrs by Western blot analysis. The data set is classed as functional, cell-based. In short, it runs like this:
as §3

Data set [15] is described as follows: Cytotoxicity against human SV-HUC1 cells at 3 to 10 uM after 72 hrs by MTT assay. The conditions noted are these: sv-huc1, 72 h. The data set is classed as cell-based. In short, it runs like this:
as §1

Data set [16] in a line: Cell cycle arrest in human NTUB1 cells assessed as accumulation at sub-G1 phase at 10 uM after 24 hrs using propidium iodide staining by flow cytometry analysis (reference value: 1.96%). The data set is classed as functional, cell-based. In a few lines:
(§4)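 3 × 10⁵ NTUB1 cells per 6-cm dish, treated 24 h (medium-only control). Cells then stained with 50 µg/mL propidium iodide plus 50 µg/mL RNase A in PBS, 30 min at room temperature. DNA content read by FACScan flow cytometry; sub-G1 content taken as apoptosis. Values are mean ± SD of four independent experiments.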

Data set [17] in a line: Cell cycle arrest in human NTUB1 cells assessed as accumulation at G1 phase at 10 uM after 24 hrs using propidium iodide staining by flow cytometry analysis (reference value: 56.06%). The data set is classed as functional, cell-based. In a few lines:
as §4
(In general: In flow cytometry, cells or beads pass a laser one at a time.)

Data set [18] in a line: Cell cycle arrest in human NTUB1 cells assessed as accumulation at S phase at 10 uM after 24 hrs using propidium iodide staining by flow cytometry analysis (reference value: 22.61%). The data set is classed as functional, cell-based. In short, it runs like this: as §4
The nature of data set [19]: Cell cycle arrest in human NTUB1 cells assessed as accumulation at G2/M phase at 10 uM after 24 hrs using propidium iodide staining by flow cytometry analysis (reference value: 18.61%). Format: functional, cell-based. In a few lines: as §4
Data set [20] can be described thus: Cell cycle arrest in human NTUB1 cells assessed as accumulation at sub-G1 phase at 20 uM after 24 hrs using propidium iodide staining by flow cytometry analysis (reference value: 1.96%). The data set is classed as functional, cell-based. In a few lines:
as §4

Data set [21] is described as follows: Cell cycle arrest in human NTUB1 cells assessed as accumulation at G1 phase at 20 uM after 24 hrs using propidium iodide staining by flow cytometry analysis (reference value: 56.06%). The data set is classed as functional, cell-based. In a few lines: as §4
Data set [22] in a line: Cell cycle arrest in human NTUB1 cells assessed as accumulation at S phase at 20 uM after 24 hrs using propidium iodide staining by flow cytometry analysis (reference value: 22.61%). Format: functional, cell-based. In a few lines: as §4
The nature of data set [23]: Cell cycle arrest in human NTUB1 cells assessed as accumulation at G2/M phase at 20 uM after 24 hrs using propidium iodide staining by flow cytometry analysis (reference value: 18.61%). Format: functional, cell-based. In short, it runs like this: as §4
A short description of data set [24]: Cytotoxicity against human NTUB1 cells assessed as cell viability at 10 uM after 72 hrs by MTT assay relative to control. The data set is classed as functional. The conditions noted are these: NTUB1, 72 h, read-out: Activity. In short, it runs like this:
as §1

Data set [25] is described as follows: Cytotoxicity against human NTUB1 cells assessed as cell viability at 20 uM after 72 hrs by MTT assay relative to control. The data set is classed as functional. The conditions noted are these: NTUB1, 72 h, read-out: Activity. In short, it runs like this:
as §1

Data set [26] is described as follows: Cytotoxicity against human NTUB1 cells assessed as cell viability at 10 uM after 72 hrs by MTT assay relative to control in presence of 1 mM of NAC. The data set is classed as functional. In a few lines: (§5)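 NTUB1 cells seeded at 1000/well, incubated overnight, then exposed 72 h to 1 mM NAC alone or to compound with NAC. MTT added for 3 h, formazan dissolved in DMSO, absorbance read at 540 nm. Viability expressed relative to untreated control; mean ± SD (n = 3) from one experiment in triplicate.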

Data set [27] is described as follows: Cytotoxicity against human NTUB1 cells assessed as cell viability at 20 uM after 72 hrs by MTT assay relative to control in presence of 1 mM of NAC. The data set is classed as functional. In a few lines:
as §5

The test system of data set [28] is NTUB1. Description: Induction of ROS production in human NTUB1 cells using H2DCFDA staining at 1 mM after 24 hrs by flow cytometry analysis. Format: functional, cell-based. In a few lines:
as §2

The nature of data set [29]: Cytotoxicity against human NTUB1 cells assessed as cell viability at 1 mM after 72 hrs by MTT assay relative to control. Format: functional. The conditions noted are these: NTUB1, 72 h, read-out: Activity. In short, it runs like this: as §5
The subject of data set [30] is PC-3. Briefly: Cytotoxicity against human PC3 cells at >30 uM after 72 hrs by MTT assay. Format: functional. In short, it runs like this:
as §1

The source made the active and inactive calls. The rule behind the calls is not given here.

Regarding `O=C1c2ccccc2C(=O)c2c(O)cc(OCCCNC3CCCCC3)cc21`, the figures for the EC50 in [1] and in data set [2] were 9.12 µM and 8.37 µM, respectively.
For `O=C1c2ccccc2C(=O)c2c(O)cc(OCCCN3CCCCC3)cc21` the same measures were 28.5 µM and 32.6 µM.
On to `CCCNCCCOc1cc(O)c2c(c1)C(=O)c1ccccc1C2=O`, for which the EC50 in data set [1] is 14 µM; in data set [2] it was 18.9 µM.
Taken in the same sequence, the figures for `CCNCCCOc1ccc2c(c1)C(=O)c1ccccc1C2=O` were 22.9 µM and 24.4 µM.
As to `O=C1c2ccccc2C(=O)c2c(O)cc(OCCCN3CCN(CCO)CC3)cc21`, the EC50 in data set [1] and in [2] was > 50 µM throughout. For the same molecule, the results for the “inhibition (INH)” value in data set [3] and in data set [4] were 18.75% and 18.54%, respectively.
As to `CN1CCN(CCCOc2cc(O)c3c(c2)C(=O)c2ccccc2C3=O)CC1`, the EC50 in [1] is > 50 µM; in data set [2] it was > 30 µM. Besides, the “inhibition (INH)” value in data set [5] stood at 15.54%; in [4], 44.36%.
`O=C1c2ccccc2C(=O)c2c(O)cc(OCCCN3CCOCC3)cc21`: the results for the EC50 in data set [1] and in data set [2] were 17.7 µM and 20.4 µM, respectively. Besides, in data set [6], the outcome was Active.
As to `CCNCCCOc1cc(O)c2c(c1)C(=O)c1ccccc1C2=O`, the EC50 in data set [1] and in data set [2] was > 50 µM throughout. Also, the “inhibition (INH)” value turned out to be 23.2% in data set [3] and 19.2% in data set [4].
As to `CN(CCO)CCCOc1cc(O)c2c(c1)C(=O)c1ccccc1C2=O`, the EC50 in data set [1] came to 8.89 µM; in data set [2], 12.3 µM.
Taken in the same sequence, the figures for `CC(O)CNCCCOc1cc(O)c2c(c1)C(=O)c1ccccc1C2=O` (configuration not stated) were 9.07 µM and 12 µM.
`O=C1c2ccccc2C(=O)c2c(O)cc(OCCCN3CCCC3)cc21`: in data set [7], the outcome was inactive. Also, the outcome in data set [8], in [9], in data set [10], in data set [11], in data set [12] and in [13] was Active. The outcome in data set [14] and in data set [6] was Active. Besides, the Activity entry in data set [15] was “Non-toxic”; in data set [16] it was 2.47%; in data set [17], 51.4%; in data set [18], 25.3%; in [19], 19.2%; in data set [20], 4.69%. Further, the Activity stood at 36.6% in [21]; 21.9% in data set [22]; 29.6% in [23]; 57.4% in data set [26]; 17.1% in [27]. The EC50 in data set [1] was determined as 7.64 µM; in data set [2], 9.72 µM. For the same molecule, the viability at 10 µM in data set [24] came out at 57%. Besides, in data set [25], the viability at 20 µM was found to be 13.1%.
With `CC(=O)N[C@@H](CS)C(=O)O` [ACETYLCYSTEINE], the result in [28] was inactive. Besides, the viability at 1000 µM in [29] was 96.3%.
With `CCOC(=O)N1CCN(CCCOc2cc(O)c3c(c2)C(=O)c2ccccc2C3=O)CC1`, in data set [30], the “inhibition (INH)” value stood at 12.44%. Further, the EC50 is > 30 µM in data set [1] and 50.9 µM in data set [2]. In [6], the result was Active.

Values taken from ChEMBL document CHEMBL1821703, “Anthraquinone derivatives induce G2/M cell cycle arrest and apoptosis in NTUB1 cells” (Bioorg Med Chem, 2011).
